For data set [1], the system named is Schistosoma mansoni. Put plainly: Anthelmintic activity against sexually mature Schistosoma mansoni PR-1 adult worm assessed as parasite death incubated for overnight measured after 7 days drug wash-out period by stereomicroscopic analysis. Format: functional, organism-based. The settings on record: PR-1, 168 h. The procedure, abridged:
(§1)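 Adult male worms exposed in vitro overnight to a range of concentrations, then washed and kept 7 days in drug-free medium. Motility, contraction and survival were scored at day 7. EC50 was taken from dose-response curves of percent worms alive at day 7 against log concentration, as mean and SEM of three replicates, with 95% confidence intervals.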

Data set [2] relates to Schistosoma mansoni. As to the kind of experiment: Anthelmintic activity against sexually mature Schistosoma mansoni PR-1 adult worm assessed as parasite death by measuring worm contractility at 0.3 uM incubated for overnight measured after 7 days drug wash-out period by stereomicroscopic analysis. Format: functional, organism-based. The essentials: as §1
In data set [3] the test system is Schistosoma mansoni. Put plainly: Anthelmintic activity against sexually mature Schistosoma mansoni PR-1 adult worm assessed immediate worm contraction by stereomicroscopic analysis. It is filed as functional, organism-based. The essentials: (§2)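 Adult male worms were watched for contraction, shortening or paralysis at once on addition of the compound. Worms were then kept overnight in its presence before washout.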

The test system of data set [4] is Schistosoma mansoni. As to the kind of experiment: Anthelmintic activity against sexually mature Schistosoma mansoni PR-1 adult worm assessed as loosely curled worm with little movement at >100 uM incubated for overnight measured after 7 days drug wash-out period by stereomicroscopic analysis. Format: functional, organism-based. The procedure, abridged: as §1
Data set [5] in a line: Solubility in 1% DMSO at 300 uM. Format: physicochemical.
For data set [6], the system named is Schistosoma mansoni. As to the kind of experiment: Anthelmintic activity against sexually mature Schistosoma mansoni PR-1 adult worm assessed immediate worm shortening by stereomicroscopic analysis. Format: functional, organism-based. The essentials:
as §2

Data set [7] in a line: Solubility in 1% DMSO at >300 uM. Format: physicochemical.
In data set [8] the test system is Schistosoma mansoni. As to the kind of experiment: Anthelmintic activity against sexually mature Schistosoma mansoni PR-1 adult worm assessed as worm contractility without movement at >40 uM incubated for overnight measured after 7 days drug wash-out period by stereomicroscopic analysis. Format: functional, organism-based. The procedure, abridged: as §1
Data set [9] relates to Schistosoma mansoni. Put plainly: Anthelmintic activity against sexually mature Schistosoma mansoni PR-1 adult worm assessed immediate worm paralysis by stereomicroscopic analysis. Format: functional, organism-based. The procedure, abridged:
as §2

For data set [10], the system named is Schistosoma mansoni. As to the kind of experiment: Anthelmintic activity against sexually mature Schistosoma mansoni PR-1 adult worm assessed as parasite death by measuring worm contractility at 1 uM incubated for overnight measured after 7 days drug wash-out period by stereomicroscopic analysis. Format: functional, organism-based. The procedure, abridged:
as §1

Data set [11] relates to Schistosoma mansoni. Put plainly: Anthelmintic activity against sexually mature Schistosoma mansoni PR-1 adult worm assessed as worm contractility and little movement at >60 uM incubated for overnight measured after 7 days drug wash-out period by stereomicroscopic analysis. Format: functional, organism-based. The essentials: as §1

The source made the active and inactive calls. No cut-off for these calls is given here.

In the case of `O=C(C1CCCCC1)N1CC(=O)N2CCc3ccccc3[C@@H]2C1` [PRAZIQUANTEL, (R)-], in data set [1], the EC50 (usually the concentration at which the effect is half-maximal) worked out at 0.5 µM. Further, the outcome in data set [2] was Active.

As to `C#CCN(C(=O)c1ccc(C2(C(F)(F)F)N=N2)cc1)c1ccc(C(=O)N2CC(=O)N3CCc4ccccc4[C@@H]3C2)cc1`, in data set [1], the EC50 turned out to be 132 µM. The result in data set [3] and in data set [6] was inactive. The result in [4] was Active. Also, the solubility entry in [5] is “soluble”.

For the compound `C#CCN(Cc1ccc(C(=O)N2CC(=O)N3CCc4ccccc4[C@@H]3C2)cc1)C(=O)CCCCCNC(=O)CCC1(C)N=N1`, the EC50 in [1] is above 300 µM. In addition, the solubility entry in data set [7] is listed as “soluble”.

As to `Cc1cc(C)n2c1C=C1C=CC(CCC(=O)N3CC(=O)N4CCc5ccccc5[C@@H]4C3)=[N+]1[B-]2(F)F`, the EC50 in data set [1] came to 53.3 µM. In addition, in data set [8], the outcome was Active. Also, the outcome in data set [3] and in data set [9] was inactive.

Take `O=C(C1CCCCC1)N1CC(=O)N2CCc3ccccc3C2C1` (racemic) [PRAZIQUANTEL]: the EC50 in data set [1] came to 2.5 µM. The outcome in [10] was Active.

For the compound `O=C(C1CCCCC1)N1CC(=O)N2CCc3ccccc3[C@H]2C1`, the EC50 in data set [1] was 78.1 µM. Moreover, in [11], the result was Active.

The record behind these values is ChEMBL document CHEMBL3259694, “Design and synthesis of molecular probes for the determination of the target of the anthelmintic drug praziquantel” (Bioorg Med Chem Lett, 2014).
